Active and inactive are the calls of the source. No cut-off for these calls is given here.
Experiments:
Leishmania amazonensis [1] = experiment: Antileishmanial activity against promastigote stage of Leishmania amazonensis MPRO/BR/1972/M1841-LV-79 assessed as parasite growth inhibition after 72 hrs by MTT assay; type: functional, organism-based; conditions: MPRO/BR/1972/M1841-LV-79, 72 h
Procedure, shortened: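 Promastigotes at 1 × 10^7/mL in LIT + 10% FBS were exposed 72 h at 28 °C to ten concentrations, 0.5–100 µM (final DMSO 0.1%). Viability was read by MTT, with formazan dissolved in SDS-HCl and absorbance at 570 nm. Run in triplicate; IC50 from nonlinear regression.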

Leishmania amazonensis [2] = experiment: Antileishmanial activity against Leishmania amazonensis MPRO/BR/1972/M1841-LV-79 amastigotes infected in mouse peritoneal macrophages assessed as parasite growth inhibition after 24 hrs by Giemsa staining-based microscopic method; type: functional, organism-based; conditions: MPRO/BR/1972/M1841-LV-79, 24 h
Procedure, shortened: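 Peritoneal macrophages (3 × 10^5/well on coverslips, RPMI 1640 + 10% FBS) adhered 4 h at 37 °C, 5% CO2, then infected with stationary-phase promastigotes at 5:1 for 4 h. After washing, cells were cultured 18 h, then treated 24 h with compounds or reference drugs. Cells were methanol-fixed and Giemsa-stained. Infection index = % infected macrophages × mean amastigotes per infected cell. IC50 was fitted by regression.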

[3] = Cytotoxicity against mouse peritoneal macrophages assessed as decrease in cell viability after 24 hrs by MTT assay; type: cell-based, Peritoneal macrophage
Procedure, shortened: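 Peritoneal macrophages (1 × 10^5/well) in RPMI 1640 with 10% FBS, 25 mM HEPES and 2 mM L-glutamine were pre-incubated 4 h. They were then exposed to compounds for 24 h at 37 °C, 5% CO2. Viability was read by MTT; CC50 determined.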

[4] = Safety index, ratio of CC50 for mouse peritoneal macrophage to IC50 for promastigote stage of Leishmania amazonensis MPRO/BR/1972/M1841-LV-79; type: toxicity; conditions: read-out: Ratio CC50/IC50
[5] = Safety index, ratio of CC50 for mouse peritoneal macrophages to IC50 for Leishmania amazonensis MPRO/BR/1972/M1841-LV-79 amastigotes infected in mouse peritoneal macrophages; type: toxicity; conditions: read-out: Ratio CC50/IC50
Leishmania amazonensis [6] = experiment: Antileishmanial activity against Leishmania amazonensis MPRO/BR/1972/M1841-LV-79 amastigotes infected in mouse peritoneal macrophages assessed as reduction in number of intracellular amastigotes at 25 uM after 72 hrs by Giemsa staining-based microscopic method relative to control; type: functional; set-up: scale not given: the % may be the effect or the level left
Procedure, shortened: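 Infected peritoneal macrophages were treated with 25 µM of each compound, pentamidine or AmpB for 72 h. The infection index (% infected macrophages × amastigotes per infected macrophage) was compared with untreated infected cells. Data are given as mean ± SD.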

Leishmania amazonensis [7] = experiment: Antileishmanial activity against promastigote stage of Leishmania amazonensis MPRO/BR/1972/M1841-LV-79 infected in Balb/c mouse assessed as reduction in parasitic load at 0.13 mg/kg, ip administered once daily for 15 days by limiting dilution method relative to control; type: functional; set-up: scale not given: the % may be the effect or the level left
Procedure, shortened: (§1)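 Footpad-infected female BALB/c mice (1 × 10^7 parasites/mL promastigotes; 5 per group) were treated from six weeks post-infection. Dosing was daily ip for 15 days: 0.13 or 0.25 mg/kg/day (PBS, 0.1% DMSO), AmpB 2 mg/kg/day, or PBS vehicle. Skin-lesion parasite burden was quantified after treatment by limiting dilution and compared with untreated infected mice. Data are mean ± SD.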

Leishmania amazonensis [8] = experiment: Antileishmanial activity against promastigote stage of Leishmania amazonensis MPRO/BR/1972/M1841-LV-79 infected in Balb/c mouse assessed as reduction in volume of foot lesions at 0.13 to 0.25 mg/kg, ip administered once daily for 15 days measured every 5 days during compound dosing by caliper method; type: functional, organism-based
Procedure, shortened: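 Infected BALB/c mice (5 per group) were dosed daily ip for 15 days, starting six weeks after footpad inoculation: 0.13 or 0.25 mg/kg/day, AmpB 2 mg/kg/day, or PBS. Foot lesion thickness was measured with a dial caliper every 5 days.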

Leishmania amazonensis [9] = experiment: Antileishmanial activity against promastigote stage of Leishmania amazonensis MPRO/BR/1972/M1841-LV-79 infected in Balb/c mouse assessed as reduction in parasitic load at 0.25 mg/kg, ip administered once daily for 15 days by limiting dilution method relative to control; type: functional; set-up: scale not given: the % may be the effect or the level left; procedure, shortened: as §1
[10] = Mutagenicity in Swiss albino mouse assessed as frequency of micronucleated reticulocytes per 2000 cells at 25 mg/kg administered via gavage by acridine orange staining-based micronucleus test; type: toxicity, organism-based; conditions: in vivo, po
Procedure, shortened: (§2)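 Male Swiss albino mice (30 ± 4 g, 5 per group) were dosed by gavage at 25, 50 or 100 mg/kg. Controls: 0.5% hydroxyethylcellulose (negative) and ip cyclophosphamide 50 mg/kg (positive). Peripheral blood was placed on acridine orange (1 mg/mL) pre-stained slides heated at 70 °C. Fluorescence microscopy used 488 nm light; micronucleated cells were counted among 2000 reticulocytes per animal.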

[11] = Mutagenicity in Swiss albino mouse assessed as frequency of micronucleated reticulocytes per 2000 cells at 50 mg/kg administered via gavage by acridine orange staining-based micronucleus test; type: toxicity, organism-based; conditions: in vivo, po; procedure, shortened: as §2
[12] = Mutagenicity in Swiss albino mouse assessed as frequency of micronucleated reticulocytes per 2000 cells at 100 mg/kg administered via gavage by acridine orange staining-based micronucleus test; type: toxicity, organism-based; conditions: in vivo, po; procedure, shortened: as §2
Mus musculus [13] = experiment: Mutagenic index, ratio of test compound effect to hydroxyethylcellulose effect for Swiss albino mouse assessed as frequency of micronucleated reticulocytes per 2000 cells at 25 mg/kg administered via gavage; type: organism-based; conditions: in vivo, po
Procedure, shortened: (§3)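 Male Swiss albino mice (5 per group) received 25, 50 or 100 mg/kg by gavage. The negative control got 0.3 mL of 0.5% hydroxyethylcellulose; the positive control got cyclophosphamide 50 mg/kg ip. Micronucleated reticulocytes were counted per 2000 cells on acridine orange-stained slides. MI = treated MNRET ÷ negative-control MNRET.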

Mus musculus [14] = experiment: Mutagenic index, ratio of test compound effect to hydroxyethylcellulose effect for Swiss albino mouse assessed as frequency of micronucleated reticulocytes per 2000 cells at 50 mg/kg administered via gavage; type: organism-based; conditions: in vivo, po; procedure, shortened: as §3
Mus musculus [15] = experiment: Mutagenic index, ratio of test compound effect to hydroxyethylcellulose effect for Swiss albino mouse assessed as frequency of micronucleated reticulocytes per 2000 cells at 100 mg/kg administered via gavage; type: organism-based; conditions: in vivo, po; procedure, shortened: as §3
[16] = Toxicity in Balb/c mouse infected with promastigote stage of Leishmania amazonensis MPRO/BR/1972/M1841-LV-79 assessed as change in body weight at 0.13 to 0.25 mg/kg, ip administered once daily for 15 days measured during compound dosing; type: organism-based; conditions: in vivo, 360 h
Leishmania amazonensis [17] = experiment: Antileishmanial activity against promastigote stage of Leishmania amazonensis MPRO/BR/1972/M1841-LV-79 infected in Balb/c mouse assessed as increase in plasma bilirubin level at 0.13 to 0.25 mg/kg, ip administered once daily for 15 days measured during compound dosing; type: functional, organism-based
[18] = Renal toxicity in Balb/c mouse infected with promastigote stage of Leishmania amazonensis MPRO/BR/1972/M1841-LV-79 assessed as change in plasma creatinine level at 0.13 to 0.25 mg/kg, ip administered once daily for 15 days measured post-last dose; type: organism-based; conditions: in vivo, 360 h
Procedure, shortened: (§4)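 Female BALB/c mice (4 weeks old, 5 per group) were infected in the left hind footpad with 1 × 10^7 parasites/mL of infective promastigotes. After six weeks they received daily ip doses for 15 days: 0.13 or 0.25 mg/kg/day (from DMSO stock in PBS, 0.1% DMSO), AmpB 2 mg/kg/day in sterile water, or PBS. Controls were untreated infected and uninfected mice. At end of treatment, plasma bilirubin, AST, ALT, ALP, urea and creatinine were measured with commercial kits.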

[19] = Renal toxicity in Balb/c mouse infected with promastigote stage of Leishmania amazonensis MPRO/BR/1972/M1841-LV-79 assessed as change in plasma urea level at 0.13 to 0.25 mg/kg, ip administered once daily for 15 days measured post-last dose; type: organism-based; conditions: in vivo, 360 h; procedure, shortened: as §4
Leishmania amazonensis [20] = experiment: Antileishmanial activity against promastigote stage of Leishmania amazonensis MPRO/BR/1972/M1841-LV-79 infected in Balb/c mouse assessed as decrease in plasma alkaline phosphatase level at 0.13 to 0.25 mg/kg, ip administered once daily for 15 days measured post-last dose; type: functional, organism-based; procedure, shortened: as §4
Leishmania amazonensis [21] = experiment: Antileishmanial activity against promastigote stage of Leishmania amazonensis MPRO/BR/1972/M1841-LV-79 infected in Balb/c mouse assessed as decrease in plasma aspartate aminotransferase level at 0.13 to 0.25 mg/kg, ip administered once daily for 15 days measured post-last dose; type: functional, organism-based; procedure, shortened: as §4
Leishmania amazonensis [22] = experiment: Antileishmanial activity against promastigote stage of Leishmania amazonensis MPRO/BR/1972/M1841-LV-79 infected in Balb/c mouse assessed as decrease in plasma alanine aminotransferase level at 0.13 to 0.25 mg/kg, ip administered once daily for 15 days measured post-last dose; type: functional, organism-based; procedure, shortened: as §4

CC(C)(C)c1ccc(N/C(=N\C(=O)c2ccccc2)NCc2ccccc2)cc1
IC50 (Leishmania amazonensis [1]): 25.9 µM
IC50 (Leishmania amazonensis [2]): 17.2 µM
CC50 at 24 h [3]: 1120 µM
selectivity ratio [4]: 43.2
selectivity ratio [5]: 65

N=C(N)c1ccc(OCCCCCOc2ccc(C(=N)N)cc2)cc1 [PENTAMIDINE]
IC50 (Leishmania amazonensis [1]): 7.6 µM
IC50 (Leishmania amazonensis [2]): 5.07 µM
CC50 at 24 h [3]: 35.7 µM
selectivity ratio [4]: 4.7
selectivity ratio [5]: 7
Activity (Leishmania amazonensis [6]): 81%

O=C(/N=C(/NCc1ccccc1)Nc1ccc(Br)cc1)c1ccccc1
IC50 (Leishmania amazonensis [1]): 19.6 µM
IC50 (Leishmania amazonensis [2]): 5.6 µM
CC50 at 24 h [3]: 738 µM
selectivity ratio [4]: 37.7
selectivity ratio [5]: 132
Activity (Leishmania amazonensis [7]): 46%
Activity (Leishmania amazonensis [8]): Active
Activity (Leishmania amazonensis [9]): 60%
Activity (Leishmania amazonensis [6]): 86%
Activity [10]: 7
Activity [11]: 8
Activity [12]: 6
Ratio (Mus musculus [13]): 1.4
Ratio (Mus musculus [14]): 1.6
Ratio (Mus musculus [15]): 1.2
Activity [16]: Non-Toxic
Activity (Leishmania amazonensis [17]): Active
Activity [18]: Non-Toxic
Activity [19]: Non-Toxic
Activity (Leishmania amazonensis [20]): Active
Activity (Leishmania amazonensis [21]): inactive
Activity (Leishmania amazonensis [22]): Active

O=C(/N=C(/NCc1ccccc1)Nc1ccccc1)c1ccccc1
IC50 (Leishmania amazonensis [1]): 22.6 µM
CC50 at 24 h [3]: 35.9 µM
selectivity ratio [4]: 1.6

O=C(/N=C(/NCc1ccccc1)Nc1ccc([N+](=O)[O-])cc1)c1ccccc1
IC50 (Leishmania amazonensis [1]): 11.5 µM
IC50 (Leishmania amazonensis [2]): 22.1 µM
CC50 at 24 h [3]: 802 µM
selectivity ratio [4]: 69.7
selectivity ratio [5]: 36.4

Cc1ccc(N/C(=N\C(=O)c2ccccc2)NCc2ccccc2)cc1
IC50 (Leishmania amazonensis [1]): 20.9 µM
IC50 (Leishmania amazonensis [2]): 24.2 µM
CC50 at 24 h [3]: 876 µM
selectivity ratio [4]: 41.9
selectivity ratio [5]: 36.2

O=C(/N=C(/NCc1ccccc1)Nc1ccc(I)cc1)c1ccccc1
IC50 (Leishmania amazonensis [1]): 15.9 µM
IC50 (Leishmania amazonensis [2]): 7.1 µM
CC50 at 24 h [3]: 619 µM
selectivity ratio [4]: 38.9
selectivity ratio [5]: 87.1
Activity (Leishmania amazonensis [6]): 78%
Activity [10]: 3
Activity [11]: 5
Activity [12]: 6
Ratio (Mus musculus [13]): 0.6
Ratio (Mus musculus [14]): 1
Ratio (Mus musculus [15]): 1.2

COc1ccc(N/C(=N\C(=O)c2ccccc2)NCc2ccccc2)cc1
IC50 (Leishmania amazonensis [1]): 25.4 µM
IC50 (Leishmania amazonensis [2]): 21.1 µM
CC50 at 24 h [3]: 837 µM
selectivity ratio [4]: 32.9
selectivity ratio [5]: 39.6

O=C(/N=C(/NCc1ccccc1)Nc1ccc(F)cc1)c1ccccc1
IC50 (Leishmania amazonensis [1]): 21.9 µM
IC50 (Leishmania amazonensis [2]): 19 µM
CC50 at 24 h [3]: 866 µM
selectivity ratio [4]: 39.5
selectivity ratio [5]: 45.5
Activity (Leishmania amazonensis [6]): 70%

O=C(/N=C(/NCc1ccccc1)Nc1ccc(C(F)(F)F)cc1)c1ccccc1
IC50 (Leishmania amazonensis [1]): 6.8 µM
IC50 (Leishmania amazonensis [2]): 21.4 µM
CC50 at 24 h [3]: 18.6 µM
selectivity ratio [4]: 2.7
selectivity ratio [5]: 0.8

O=C(/N=C(/NCc1ccccc1)Nc1ccc(Cl)cc1)c1ccccc1
IC50 (Leishmania amazonensis [1]): 19.7 µM
IC50 (Leishmania amazonensis [2]): 41.2 µM
CC50 at 24 h [3]: 827 µM
selectivity ratio [4]: 42
selectivity ratio [5]: 20.1
Activity (Leishmania amazonensis [6]): 19%
